# High-throughput results as filed in PubChem.
# A selection: hits, their analogues and other compounds. The true share with any hit is near 2.7%.
# OX1R antag-1 = OX1R (HCRTR1) antagonists, primary screen, fluorescence, CHO/OX1R cells, Fluo-8 calcium, orexin A; inhibition, % at 5 µM; Fluo-8 calcium fluorescence; hit rate 0.43% among 330,000;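 active = inhibition above its plate's threshold, mean inhibition of all tested compounds on the plate plus 3 SD, cut at about 37% in these data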;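 note: 0% = orexin A challenge wells and 100% = SB-334867-A antagonist wells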
# OXTR agonist = human OXTR agonists, primary screen, fluorescence, CHO-OTR cells, Fluo-8 calcium; Fluo-8 calcium fluorescence; normalized: DMSO 0%, oxytocin 100%; activation, % at 3 µM; hit rate 0.32% among 320,000; AID 2435, 2010;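 active = activation above the mean of all tested compounds plus 3 SD, cutoff set per screening run, cut at about 20% in these data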;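 note: peak over basal fluorescence ratio from a 100 s FLIPR kinetic read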
# Target sequence (P30559 whole entry, looked up): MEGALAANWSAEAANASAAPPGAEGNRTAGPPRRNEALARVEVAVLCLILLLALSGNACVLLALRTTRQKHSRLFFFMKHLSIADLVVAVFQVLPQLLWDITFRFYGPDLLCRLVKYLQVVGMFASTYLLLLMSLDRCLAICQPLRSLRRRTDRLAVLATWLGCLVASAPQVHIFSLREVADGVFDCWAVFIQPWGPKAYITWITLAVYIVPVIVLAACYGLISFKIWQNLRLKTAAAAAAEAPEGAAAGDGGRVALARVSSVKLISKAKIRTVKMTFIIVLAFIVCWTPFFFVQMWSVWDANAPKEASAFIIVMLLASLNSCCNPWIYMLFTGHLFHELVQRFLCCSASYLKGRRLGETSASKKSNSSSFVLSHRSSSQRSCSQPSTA
# OXTR potentiate = human OXTR potentiators, primary screen, fluorescence, CHO-OTR cells, Fluo-8 calcium; Oxytocin receptor (Homo sapiens), P30559; Fluo-8 calcium fluorescence, potentiator mode; 0% = oxytocin EC15, 100% = EC100; activation, % at 3 µM; hit rate 0.061% among 320,000; AID 2445, 2010;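 active = activation above that plate's cutoff, the mean activation of tested compounds plus 3 SD, cut at about 6.6% in these data, passing the limit was not always enough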;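 note: 100% uses oxytocin at 75 nM as the full agonist control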
#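 Replication – single well per compound, singlicate · Assay system – CHO cell line stably expressing human OTR · Timing – 6 min pre-incubation, 100 s read · Measure – normalized max/min fluorescence ratio, % activation · Doses – 3.0 µM, one dose · Detection – Fluo-8 calcium dye fluorescence · Probe or stimulus – oxytocin near EC15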
# OX1R antag-2 = antagonists of human orexin 1 receptor (OX1R); OX1R-expressing cells, FRET antagonist read-out; AID 485270, 2010; inhibition, % at 6.6 µM; hit rate 1.8% among 330,000; in the data active = inhibition mostly above about 38%, no sharp cut-off; inactive = mostly below about 40%;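 note: 0% = agonist challenge alone and 100% = reference antagonist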
# CHO parental Ca = ATP-evoked calcium signal inhibitors, parental CHO, primary screen, counter-screen for OX1R antagonist project, cell-based, fluorescence, Fluo-8 calcium dye | parental CHO-K1, ATP-induced calcium, Fluo-8 fluorescence | inhibition, % at 5.6 µM | hit rate 0.63% among 330,000;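 active = inhibition above that plate's mean sample inhibition plus 3 SD, cut at about 26% in these data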;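 note: 0% = ATP-challenged DMSO wells and 100% = DMSO wells without ATP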
#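 test system = CHO parental line | reagent = ATP stimulus | measured by = intracellular calcium via Fluo-8 no-wash fluorescent dye | control set = ATP and no-ATP DMSO wells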
# V1R ag counter = agonists of human V1a receptor, primary screen, counter-screen for OXTR agonist project, fluorescence, CHO-V1R cells | Vasopressin V1a receptor (Homo sapiens), P37288 | Fluo-8 calcium fluorescence, agonist mode; 0% DMSO, 100% 3 nM vasopressin | activation, % at 3 µM | hit rate 0.25% among 320,000;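 active = activation above the mean activation of all tested compounds plus 3 SD, per screening run, cut at about 20% in these data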;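 note: signal is peak over basal fluorescence ratio across a 100 second FLIPR read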
# The depositor's hits bear a star.
SMILES,OX1R antag-1,OXTR agonist,OXTR potentiate,OX1R antag-2,CHO parental Ca,V1R ag counter
O=C(Nn1c(C2CCCCC2)nc2ccccc2c1=O)c1ccc(Cl)c([N+](=O)[O-])c1,-18.9,3.1,-12.8,52.6*,-21.9,7.5
CN(CC(=O)NCc1cccs1)S(=O)(=O)c1cccc2nsnc12,-10.6,-0.6,-18.4,50.8*,-1.2,-0.5
CSc1nc(N)nc(-c2cccs2)c1C#N,26.7,-1.1,-20.7,100.6*,11.7,-1.0
O=C(CCCc1c[nH]c2ccccc12)NCCc1c[nH]c2ccccc12,19.3,10.7,-12.9,48.8*,1.5,15.6
CN(/N=C\c1ccc(O)c(O)c1)c1nc(-c2ccccc2)cc(-c2ccccc2)n1,-4.0,-0.1,-1.1,11.1,28.5*,0.3
COc1cccc(OCCn2cc(C(=O)c3ccco3)c3ccccc32)c1,46.1*,2.0,-9.0,17.3,25.8,4.5
N#CC1(NC(=O)COC(=O)c2cc([N+](=O)[O-])ccc2N2CCOCC2)CCCCC1,-18.2,-0.2,-7.2,52.4*,-5.6,-0.7
O=C1C=C(c2ccccc2)C(=O)N1Nc1ccccc1,25.9,2.3,-7.9,27.2,14.1,2.1
CC1CC(C)CN(C(=O)CCn2c(=O)oc3ccccc32)C1 (stereo unspecified),-18.3,-1.5,-9.3,27.3,-15.5,0.0
Cc1ccccc1Cn1nnc(-c2ccc(F)cc2)n1,-9.0,-2.3,-20.6,2.9,21.4,-0.6
Cc1csc2c(N3CCN(C(=S)Nc4ccc(F)cc4F)CC3)ncnc12,24.1,15.7,-19.8,25.3,38.8*,8.1
NS(=O)(=O)c1ccc(Nc2ncccc2[N+](=O)[O-])cc1,1.1,0.7,2.3,58.0*,4.1,0.7
COc1ccccc1N1CCN(c2ccc(N3C(=O)CCC3=O)cc2[N+](=O)[O-])CC1,11.1,18.5,-17.6,54.4,57.3*,13.7
Cc1cc(N=Nc2ccccc2C(=O)O)c(C)c(C)c1O,-3.0,-0.4,-4.1,49.8*,6.0,2.3
CC(C)(C)[C@H]1C=C(C(=O)NCc2ccccc2)O[C@@H](OCCCCO)C1,-8.0,-1.0,-0.4,14.5,-12.8,-0.3
COc1ccccc1OCC(=O)Nc1ccc(-c2nnc(-c3ccco3)o2)cc1,-2.2,0.7,-0.7,64.2*,-15.3,0.3
COc1ccc(NC(=O)C(=O)Nc2cccc3cccnc23)c(OC)c1,31.2,1.0,-13.1,3.5,1.7,0.7
O=S(=O)(NCC1CCCO1)c1ccc(-c2ccc(S(=O)(=O)NCC3CCCO3)cc2)cc1 (stereo unspecified),40.0*,11.6,-12.1,20.6,40.7*,9.4
CCOc1ccc(-c2nnc(SCC(=O)Nc3ccc4c(c3)c3ccccc3n4CC)n2N)cc1,-17.3,0.8,-3.8,12.7,-18.8,0.0
CCCC(NCC(O)COc1ccc(-c2ccccc2)cc1)c1ccccc1 (stereo unspecified),38.0,18.6,-9.3,-1.0,53.4*,3.3
COc1ccc(C(=O)NCCc2nnc3ccc(SCC(=O)Nc4ccccc4)nn23)cc1,-22.1,1.0,-1.8,6.2,-13.9,-0.1
N#Cc1ccc(S(=O)(=O)NC2CC2)cc1,-3.3,0.7,-1.2,5.2,-7.8,0.2
Cc1cc(NC(=O)CSc2nnc(-c3ccc(O)cc3)o2)no1,-1.0,1.7,-2.9,22.3,12.6,0.7
COc1ccc(CCNC(=O)COc2ncnc3cc([N+](=O)[O-])ccc23)cc1,-24.8,0.5,5.7,53.2*,-4.0,1.3
COc1cccc2sc3cc(C#Cc4ccccn4)ccc3c(=O)c12,24.7,0.1,-1.9,62.7*,-29.0,-0.6
SMILES,OX1R antag-1,OXTR agonist,OXTR potentiate,OX1R antag-2,CHO parental Ca,V1R ag counter
Cc1csc(=O)n1CC(=O)OC(C)C(=O)Nc1cccc(Cl)c1 (stereo unspecified),-10.9,1.5,-4.6,8.6,-11.8,1.1
CC(OC(=O)Cc1ccsc1)C(=O)Nc1ccc(C(N)=O)cc1 (stereo unspecified),-10.8,2.0,-1.6,-3.9,-7.0,0.6
CN(C)c1ncnc2sc(-c3ccccc3)cc12,-22.6,-1.0,-9.4,64.1*,-16.0,-0.3
COC(=O)c1ccc(NC(=O)Nc2ccc(F)c(Cl)c2)cc1,19.1,19.0,-11.7,59.0*,41.0*,13.2
CCOCCCNC(=O)C1CCC(CNS(=O)(=O)c2cccc3nsnc23)CC1 (stereo unspecified),-11.7,0.9,1.5,52.9*,-7.2,0.1
O=C(CNC(=O)C12CC3CC(CC(C3)C1)C2)Nc1ncccc1O,-13.5,0.9,-3.1,3.9,5.8,0.7
CC(=O)c1cn(CCOc2cc(C)ccc2C)c2ccccc12,6.7,7.3,-16.4,45.1,32.6*,9.1
Cc1cc(C)n(-c2nc(Nc3ccccc3C)nc(-n3nc(C)cc3C)n2)n1,26.9,19.1,-22.6,14.4,25.7,5.1
O=C(CCOc1ccccc1)NNC(=O)c1ccccc1,-13.9,1.5,6.3,8.9,-17.3,1.3
COCc1c(C(=O)OCc2nc(N)nc(Nc3ccccc3C)n2)oc2ccccc12,16.2,5.2,-2.9,46.6*,-25.3,-0.1
CC1=CC(C)(C)N(S(=O)(=O)c2ccc(F)cc2)c2ccccc21,-13.9,-0.6,0.8,28.9,-17.4,-0.8
CCOc1ccccc1N(CC(=O)Nc1ccccc1F)S(=O)(=O)c1ccccc1,-16.9,-0.3,-0.5,21.9,0.3,0.6
O=C(O)CSc1ncnc2nc[nH]c12,6.8,-0.3,0.3,7.6,1.8,0.2
COc1ccccc1CNC(=O)c1ccncc1,-4.3,0.5,-2.6,-0.8,-1.1,0.5
CCn1c(=O)c(C(=O)Nc2nc3ccccc3[nH]2)c(O)c2ccccc21,105.9*,17.1,-9.8,34.3,97.6*,0.7
O=[N+]([O-])c1ccccc1N=Nc1ccc(O)cc1,-9.4,2.0,-9.6,10.4,0.7,2.3
COCCN(C(=O)c1snc(C(N)=O)c1N)C(C(=O)NC1CCCCC1)c1ccc(OC)c(OC)c1 (stereo unspecified),-13.9,0.2,-1.8,9.1,-9.1,1.4
CC(=O)Nc1cccc(NC(=O)CSc2n[nH]c(-c3ccccc3)n2)c1,11.4,-1.4,-6.2,47.5*,-6.0,-1.0
O=C1C(Cl)=C(NS(=O)(=O)c2ccc([N+](=O)[O-])cc2)C(=O)c2ccccc21,-0.2,-1.4,-11.4,44.7*,11.6,-0.9
O=C(Nc1cccnc1)c1ccc(-c2ccccc2)cc1,-11.7,0.4,-8.0,19.8,-8.4,2.8
